Eleven compounds from ChEMBL document CHEMBL1121397, “5-substituted 2-amino-6-phenyl-4(3H)-pyrimidinones. Antiviral- and interferon-inducing agents” (1980) can be followed below.

For assay [1], the system named is Human alphaherpesvirus 1. The assay is described as follows: Protective index was measured on herpes simplex virus type 1(HSV-1) infected mice, at dose of 200 mg/kg/day; ip. The settings on record: route intraperitoneal. Type of assay: functional. Summed up:
(§1)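 Mice inoculated ip with 5.6 × 10^4 pfu HSV-1. Compound given ip in saline at the stated (mg/kg)/day at -40, -28, -20, -3 and +3 h relative to infection. Protection index = (control mortality − treated mortality)/control mortality; >0.25 counted as active.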

For assay [2], the system named is L929. The assay is described as follows: Serum interferon response from a single ip administration of 800 mg/kg employing a plaque-reduction assay.(VSV on L929 cells). It is filed as functional, Mus musculus. The note with it: route intraperitoneal. Summed up: (§2)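 Serum interferon measured after one ip dose of 800 mg/kg, titrated by VSV plaque reduction on L929 cells. Peak titre within 24 h scored: +++ ≥2000, ++ ≈500-1000, + ≈50-500, ± ≈10-50 units/mL.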
In general terms: In a plaque reduction assay, fewer plaques than in the control indicate reduced infectivity or spread.

Assay [3] relates to Mus musculus. The assay is described as follows: Tested for in vivo antiviral activity against semliki forest virus in mice after intraperitoneal administration. The settings on record: ip. It is filed as functional. Summed up:
(§3)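 Mice got a single compound dose by the stated route 18 h before a lethal ip Semliki Forest virus challenge, 24 mice per group. ED50 is the minimum dose protecting 50% of mice, calculated by probit analysis of variance, in mg/kg.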

For assay [4], the system named is Mus musculus. The assay is described as follows: Tested for in vivo antiviral activity against semliki forest virus in mice after peroral administration. It is filed as functional. The note with it: po. A digest of the protocol: as §3
The test system of assay [5] is Mus musculus. The assay is described as follows: Tested for in vivo antiviral activity against semliki forest virus in mice after subcutaneous administration. It is filed as functional. The note with it: sc. A digest of the protocol: as §3
The subject of assay [6] is Human alphaherpesvirus 1. The assay is described as follows: Protective index was measured on herpes simplex virus type 1(HSV-1) infected mice, at a dose of 200 mg/kg/day; ip. It is filed as functional. The settings on record: route intraperitoneal. A digest of the protocol:
as §1

Assay [7] relates to L929. The assay is described as follows: Serum interferon response from a single ip administration of 800 mg/kg employing a plaque-reduction assay.(VSV on L929 cells); range 500-1000. The note with it: route intraperitoneal. Type of assay: functional, Mus musculus. A digest of the protocol: as §2
The subject of assay [8] is Human alphaherpesvirus 1. The assay is described as follows: Protective index was measured on herpes simplex virus type 1(HSV-1) infected mice, at a dose of 100 mg/kg/day; ip. Type of assay: functional. The note with it: route intraperitoneal.
The test system of assay [9] is Human alphaherpesvirus 1. Nature of the assay: Protective index was measured on herpes simplex virus type 1(HSV-1) infected mice. at dose of 100 mg/kg/day; ip. It is filed as functional. The note with it: route intraperitoneal.
In assay [10] the test system is L929. Nature of the assay: Serum interferon response from a single ip administration of 800 mg/kg employing a plaque-reduction assay.(VSV on L929 cells); range 50-500. Type of assay: functional, Mus musculus. The note with it: route intraperitoneal. A digest of the protocol: as §2
For assay [11], the system named is Human alphaherpesvirus 1. Nature of the assay: Protective index was measured on herpes simplex virus type 1(HSV-1) infected mice, at dose of 100 mg/kg/day; ip. The settings on record: route intraperitoneal. Type of assay: functional.
In assay [12] the test system is Human alphaherpesvirus 1. Nature of the assay: Protective index was measured on herpes simplex virus type 1(HSV-1) infected mice. at a dose of 200 mg/kg/day, ip. The note with it: route intraperitoneal. Type of assay: functional. Summed up:
as §1

For assay [13], the system named is Human alphaherpesvirus 1. The assay is described as follows: Protective index was measured on herpes simplex virus type 1(HSV-1) infected mice at 150 mg/kg/day. Type of assay: functional. Summed up:
as §1

What is called ED50 is the dose that gives a 50% effect, or the effect in half of the subjects. A lower ED50 goes with greater potency. As for `Nc1nc(O)c(Cl)c(-c2ccccc2)n1`, the Protection index in the assay with Human alphaherpesvirus 1 [1] is 0.62. For the same compound, in the assay on L929 [2], the Interferon response entry is given as “>=2000 ml”. Further, the ED50 amounted to 100 mg/kg in the assay with Mus musculus [3], 90 mg/kg in the assay on Mus musculus [4] and 105 mg/kg in the assay on Mus musculus [5].

On to `CCc1c(O)nc(N)nc1-c1ccccc1`, for which, in the assay with Human alphaherpesvirus 1 [6], the Protection index came out at 0.57. Moreover, in the assay with L929 [7], the Interferon response worked out at 1000 mL. Also, the 50% effective dose (ED50) in the assay on Mus musculus [3] was 45 mg/kg; with Mus musculus [4] it was 280 mg/kg; in the assay with Mus musculus [5], more than 400 mg/kg.

In turn, `CCCc1c(O)nc(N)nc1-c1ccccc1` had a Protection index in the assay with Human alphaherpesvirus 1 [8] of 0.13. This compound also had a median effective dose (ED50) with Mus musculus [3] of more than 400 mg/kg.

In turn, `Nc1nc(O)c(I)c(-c2ccccc2)n1` displayed a Protection index in the assay with Human alphaherpesvirus 1 [9] of 0.86. This compound returned an Interferon response in the assay on L929 [10] of 500 mL. Besides, the values for the ED50 with Mus musculus [3], in the assay on Mus musculus [4] and in the assay on Mus musculus [5] were 50 mg/kg, more than 400 mg/kg and 25 mg/kg, respectively.

In turn, `CCOCCc1c(O)nc(N)nc1-c1ccccc1` gave a Protection index with Human alphaherpesvirus 1 [8] of 0.15. In addition, the ED50 was more than 800 mg/kg with Mus musculus [3], more than 400 mg/kg in the assay with Mus musculus [4] and more than 400 mg/kg in the assay on Mus musculus [5].

`Cc1c(O)nc(N)nc1-c1ccccc1` returned a Protection index with Human alphaherpesvirus 1 [11] of 0.35. Besides, the Interferon response entry in the assay with L929 [2] is recorded as “>=2000 ml”. Besides, the ED50 with Mus musculus [3] is 185 mg/kg.

Consider `Cc1nc(N)nc(O)c1I`, for which the Protection index in the assay on Human alphaherpesvirus 1 [12] was found to be 0.16. This compound also gave an Interferon response in the assay with L929 [7] of 1000 mL. In the assay with Mus musculus [3], this compound had an ED50 of 200 mg/kg.

For `C=CCc1c(O)nc(N)nc1-c1ccccc1`, the Protection index with Human alphaherpesvirus 1 [6] is given as 0.43. The compound also returned an Interferon response in the assay on L929 [10] of 50 mL. Besides, the ED50 was 95 mg/kg with Mus musculus [3], more than 400 mg/kg in the assay with Mus musculus [4] and more than 400 mg/kg in the assay with Mus musculus [5].

In the case of `C#CCc1c(O)nc(N)nc1-c1ccccc1`, the median effective dose (ED50) was 130 mg/kg in the assay with Mus musculus [3] and more than 400 mg/kg in the assay on Mus musculus [4].

In the assay on Human alphaherpesvirus 1 [13], `Cc1nc(N)nc(O)c1Br` yielded a Protection index of 0.4. In addition, the Interferon response in the assay with L929 [2] came out at 1000 mL. In the assay with Mus musculus [3], this compound came in with a median effective dose (ED50) of 250 mg/kg.

On to `Nc1nc(=O)c(Br)c(-c2ccccc2)[nH]1` [BROPIRIMINE], for which the Interferon response result in the assay with L929 [2] is on record as “>=2000 ml”. For the same compound, the results for the ED50 in the assay on Mus musculus [3], in the assay on Mus musculus [4] and in the assay with Mus musculus [5] were 100 mg/kg, 100 mg/kg and 50 mg/kg, respectively.
